The results in this text go back to ChEMBL document CHEMBL1146634, “Sulphonamide-based small molecule VLA-4 antagonists” (Bioorg Med Chem Lett, 2003).

The target of data set [1] is T1, Integrin alpha-4/beta-1 (Homo sapiens, UniProt P05556+P13612). As to the kind of experiment: Inhibition of CS-1 fragment binding to Very late antigen 4 (VLA-4) expressed in Ramos cells. The class given is cell-based.
In data set [2] the target is T1, Integrin alpha-4/beta-1. Kind of data set: Inhibition of CS-1 fragment binding to Very late antigen 4 expressed in Ramos cells in 10% fetal bovine serum(FBS). The class given is cell-based.
The nature of data set [3]: Oral bioavailability in cynomolgus monkey. The class given is ADME, organism-based, Macaca fascicularis. The settings on record: in vivo.
A short description of data set [4]: Plasma clearance in cynomolgus monkey. The settings on record: cercopithecidae. The class given is ADME, organism-based.
Data set [5] can be described thus: Cmax in cynomolgus monkey by iv administration. The class given is ADME, organism-based. Set-up: route intravenous. The settings on record: cercopithecidae, in vivo.
The test system of data set [6] is Mus musculus. Kind of data set: Eosinophil count in murine asthma model tested in vivo at a dose of 5 mg/kg (intravenous).
Data set [7] relates to Mus musculus. As to the kind of experiment: Inhibition of eosinophil infiltration in the murine asthma model tested in vivo at a dose of 10 mg/kg (intravenous). The class given is functional. The settings on record: route intranasal, in the assay text read “intranasal” for “intravenous”. In a few lines: (§1)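 Mice were ovalbumin-sensitized and challenged. Twenty-four hours after the final OVA challenge, they were exsanguinated and the right lung lavaged (0.4 mL saline ×3). Total BAL cells were counted, then the pelleted cells were smeared, stained with Discombe's fluid (eosin/acetone) and counterstained with 0.07% methylene blue for eosinophil counts. Inhibition is expressed relative to OVA-challenged animals.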

Data set [8] relates to Mus musculus. Kind of data set: Reduction in eosinophil count in murine asthma model tested in vivo by at a dose of 10 mg/kg (intravenous). The class given is functional. In a few lines:
as §1

The nature of data set [9]: Cmax in cynomolgus monkey by po administration. The settings on record: cercopithecidae, in vivo. Set-up: route oral. The class given is ADME, organism-based.
The test system of data set [10] is Mus musculus. Kind of data set: Reduction in eosinophil count in murine asthma model tested in vivo by po administration at a dose of 25 mg/kg (peroral). The class given is functional. The procedure, abridged:
as §1

Data set [11] is described as follows: Pharmacokinetic property(Vdss) in cynomolgus monkey. The class given is ADME, organism-based. The settings on record: cercopithecidae, in vivo; read-out: Vdss.
In data set [12] the test system is Mus musculus. Kind of data set: Reduction in eosinophil count in murine asthma model tested in vivo by po administration at a dose of 10 mg/kg (peroral). The class given is functional. The procedure, abridged:
as §1

For data set [13], the system named is Mus musculus. As to the kind of experiment: Inhibition of eosinophil infiltration in the murine asthma model tested in vivo at a dose of 5 mg/kg (intravenous). The class given is functional. The procedure, abridged: as §1
Data set [14] relates to Mus musculus. Kind of data set: Inhibition of eosinophil infiltration in the murine asthma model tested in vivo by po administration at a dose of 10 mg/kg (peroral). The class given is functional. The procedure, abridged: as §1
Data set [15] in a line: Half-life period in cynomolgus monkey. The class given is ADME. The note with it: cercopithecidae, in vivo.
For data set [16], the system named is Mus musculus. As to the kind of experiment: Inhibition of eosinophil infiltration in the murine asthma model tested in vivo by po administration at a dose of 25 mg/kg (peroral). The class given is functional. In a few lines:
as §1

Each structure is given as a SMILES string.

T1 sequence (P05556 whole entry, the tested form may be a part): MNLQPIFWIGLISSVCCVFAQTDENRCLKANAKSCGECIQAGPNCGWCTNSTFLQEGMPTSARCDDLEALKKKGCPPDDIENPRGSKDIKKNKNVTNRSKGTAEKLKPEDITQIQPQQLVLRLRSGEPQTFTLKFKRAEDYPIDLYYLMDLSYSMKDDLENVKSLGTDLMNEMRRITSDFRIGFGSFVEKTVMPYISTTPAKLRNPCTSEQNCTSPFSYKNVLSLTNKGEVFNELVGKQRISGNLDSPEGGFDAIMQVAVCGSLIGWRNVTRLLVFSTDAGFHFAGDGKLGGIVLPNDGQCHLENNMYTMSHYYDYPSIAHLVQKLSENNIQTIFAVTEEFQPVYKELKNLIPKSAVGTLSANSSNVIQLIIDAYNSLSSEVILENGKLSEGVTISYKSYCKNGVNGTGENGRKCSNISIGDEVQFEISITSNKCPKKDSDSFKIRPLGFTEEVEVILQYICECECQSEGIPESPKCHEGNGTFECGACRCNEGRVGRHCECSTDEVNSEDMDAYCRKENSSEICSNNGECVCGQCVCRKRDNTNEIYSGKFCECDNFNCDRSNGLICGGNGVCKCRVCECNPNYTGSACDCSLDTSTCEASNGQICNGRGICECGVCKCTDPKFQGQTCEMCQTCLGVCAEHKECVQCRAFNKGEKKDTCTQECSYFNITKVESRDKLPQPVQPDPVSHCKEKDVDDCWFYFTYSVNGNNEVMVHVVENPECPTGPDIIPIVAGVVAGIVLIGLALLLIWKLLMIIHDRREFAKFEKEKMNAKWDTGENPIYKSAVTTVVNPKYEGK
T1 sequence (P13612 whole entry, the tested form may be a part): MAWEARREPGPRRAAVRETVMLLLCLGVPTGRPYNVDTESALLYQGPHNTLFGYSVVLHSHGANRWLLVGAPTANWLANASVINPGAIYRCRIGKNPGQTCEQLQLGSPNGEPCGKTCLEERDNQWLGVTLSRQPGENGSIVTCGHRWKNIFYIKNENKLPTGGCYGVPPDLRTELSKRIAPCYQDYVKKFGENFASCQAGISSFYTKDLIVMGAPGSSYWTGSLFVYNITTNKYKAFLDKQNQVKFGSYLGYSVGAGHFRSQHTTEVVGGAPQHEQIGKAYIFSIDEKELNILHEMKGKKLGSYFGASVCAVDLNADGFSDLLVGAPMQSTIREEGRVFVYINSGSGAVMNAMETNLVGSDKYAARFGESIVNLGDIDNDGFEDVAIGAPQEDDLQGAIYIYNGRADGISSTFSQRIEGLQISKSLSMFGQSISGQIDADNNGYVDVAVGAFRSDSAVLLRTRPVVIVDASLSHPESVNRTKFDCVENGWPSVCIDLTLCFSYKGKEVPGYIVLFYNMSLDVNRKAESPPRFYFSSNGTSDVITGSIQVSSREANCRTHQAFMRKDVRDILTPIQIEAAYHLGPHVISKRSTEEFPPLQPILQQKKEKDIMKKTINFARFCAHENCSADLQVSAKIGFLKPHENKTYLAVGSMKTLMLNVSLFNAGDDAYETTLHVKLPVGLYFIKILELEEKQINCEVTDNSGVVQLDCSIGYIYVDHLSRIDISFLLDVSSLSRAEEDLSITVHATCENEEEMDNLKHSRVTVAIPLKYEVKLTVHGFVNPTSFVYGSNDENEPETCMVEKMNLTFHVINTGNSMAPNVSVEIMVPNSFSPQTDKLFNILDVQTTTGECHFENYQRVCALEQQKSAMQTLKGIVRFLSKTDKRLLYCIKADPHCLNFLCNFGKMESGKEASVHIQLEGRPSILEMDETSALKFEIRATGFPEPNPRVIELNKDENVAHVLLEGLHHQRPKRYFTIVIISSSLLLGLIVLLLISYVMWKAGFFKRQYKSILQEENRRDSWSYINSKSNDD

The compound `O=C(O)CC[C@H](NS(=O)(=O)c1ccc2ccccc2c1)C(=O)N[C@@H](Cc1ccccc1)C(=O)O` had a concentration for half-maximal inhibition (IC50) at Integrin alpha-4/beta-1 [1] of 180 nM.

In the case of `O=C(O)CN(CC(=O)N[C@@H](Cc1ccc(OCc2c(Cl)cccc2Cl)cc1)C(=O)O)S(=O)(=O)c1ccc(F)cc1`, the figures for the half-inhibitory concentration (IC50) on Integrin alpha-4/beta-1 [2] and on Integrin alpha-4/beta-1 [1] were 10 nM and 0.7 nM, respectively.

For the compound `CN([C@@H](CCC(=O)O)C(=O)N[C@@H](Cc1ccc(OCc2c(Cl)cccc2Cl)cc1)C(=O)O)S(=O)(=O)c1ccccc1`, the IC50 on Integrin alpha-4/beta-1 [2] worked out at 2 nM; at Integrin alpha-4/beta-1 [1], 0.1 nM.

Turning to `CN([C@@H](CCC(=O)O)C(=O)N[C@@H](Cc1ccc(OCc2c(Cl)cccc2Cl)cc1)C(=O)O)S(=O)(=O)c1ccc2ccccc2c1`, the IC50 at Integrin alpha-4/beta-1 [1] was 1 nM.

In the case of `O=C(O)CN(CC(=O)N[C@@H](Cc1ccc(OCc2c(Cl)cccc2Cl)cc1)C(=O)O)S(=O)(=O)c1ccccn1`, the half-maximal inhibitory concentration (IC50) on Integrin alpha-4/beta-1 [2] was 10 nM; on Integrin alpha-4/beta-1 [1], 1.5 nM.

Turning to `O=C(O)CN(CC(=O)N[C@@H](Cc1ccc(OCc2c(Cl)cccc2Cl)cc1)C(=O)O)S(=O)(=O)c1ccccc1`, in data set [3], the bioavailability worked out at 26.9%. For the same compound, the values for the IC50 at Integrin alpha-4/beta-1 [2] and at Integrin alpha-4/beta-1 [1] were 8 nM and 0.6 nM, respectively. The clearance in [4] amounted to 58.8 mL/min/kg. For the same compound, the highest concentration (Cmax) in [5] is 528 ng/mL; in data set [9], 101 ng/mL. Besides, the EOS count in the data set on Mus musculus [6] is 6.26 10^5 cells; in the data set with Mus musculus [8] it was 4.36 10^5 cells; in the data set with Mus musculus [10] it was 2.16 10^5 cells; in the data set on Mus musculus [12], 2.67 10^5 cells. For the same compound, the EOS inhibition with Mus musculus [7] stood at 50%; with Mus musculus [13] it was 28%; in the data set with Mus musculus [14], 69%; in the data set on Mus musculus [16], 75%. For the same compound, in data set [11], the Vd came to 0.303 L/kg. In addition, in [15], the half-life came to 6.6 min.

Turning to `O=C(O)CN(CC(=O)N[C@@H](Cc1ccc(OCc2c(Cl)cccc2Cl)cc1)C(=O)O)S(=O)(=O)c1cccs1`, the IC50 came to 10 nM on Integrin alpha-4/beta-1 [2] and 0.8 nM on Integrin alpha-4/beta-1 [1].

At Integrin alpha-4/beta-1 [1], `CN([C@@H](CC(=O)O)C(=O)N[C@@H](Cc1ccc(OCc2c(Cl)cccc2Cl)cc1)C(=O)O)S(=O)(=O)c1ccccc1` came in with an IC50 of 2 nM.

Regarding `O=C(O)CC[C@H](NS(=O)(=O)c1ccc2ccccc2c1)C(=O)N[C@@H](Cc1ccc(OCc2c(Cl)cccc2Cl)cc1)C(=O)O`, on Integrin alpha-4/beta-1 [1], the half-maximal inhibitory concentration (IC50) came out at 2 nM.

For orientation: IC50 means the concentration that gives 50% inhibition. By bioavailability is commonly meant dose-corrected exposure relative to a reference, in per cent. Broadly, the clearance is the rate of elimination divided by the concentration. As usually defined, the Cmax is the maximum level reached in the sampled fluid or tissue. What is called half-life is how long it takes for the measured level to halve.
